Experimental data as given in ChEMBL document CHEMBL1681691, “Synthesis and biological activity of amino acid conjugates of abscisic acid” (Bioorg Med Chem, 2011).
Activity calls are given as the source filed them. No cut-off for these calls is given here.

Key:
[1] = test system: Oryza sativa; assay: Metabolic stability in Oryza sativa seedling assessed as ABA-d6 release per mg of protein after 4 days by LC-MS; format: ADME, organism-based; settings: in vivo, 96 h
[2] = test system: Oryza sativa; assay: Inhibition of seedling elongation in Oryza sativa at 100 uM after 7 days
[3] = test system: Spinacia oleracea; assay: Inhibition of seed germination in Spinacia oleracea at 100 uM after 24 hrs
[4] = test system: Oryza sativa; assay: Inhibition of seedling elongation in Oryza sativa after 7 days
[5] = molecular target: T1, IAA-amino acid hydrolase ILR1-like 4 (Arabidopsis thaliana) (UniProt O04373); assay: Activity at GST-tagged IAR3 of Arabidopsis thaliana assessed as IAA release per mg of protein after 5 hrs by HPLC
T1 sequence (whole entry): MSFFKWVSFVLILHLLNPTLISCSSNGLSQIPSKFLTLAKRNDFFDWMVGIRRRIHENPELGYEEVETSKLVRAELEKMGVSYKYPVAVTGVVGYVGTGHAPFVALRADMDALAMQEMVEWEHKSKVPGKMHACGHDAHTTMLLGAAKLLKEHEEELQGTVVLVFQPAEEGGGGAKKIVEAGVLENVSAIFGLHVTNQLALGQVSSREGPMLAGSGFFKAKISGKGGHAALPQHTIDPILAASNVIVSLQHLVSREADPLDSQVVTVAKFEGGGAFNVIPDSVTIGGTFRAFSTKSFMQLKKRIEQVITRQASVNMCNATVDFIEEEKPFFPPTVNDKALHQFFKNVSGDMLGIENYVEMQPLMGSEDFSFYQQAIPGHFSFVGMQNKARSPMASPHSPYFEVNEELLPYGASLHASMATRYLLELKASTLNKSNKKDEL
In short: (§1)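 Recombinant Arabidopsis GST-IAR3 expressed in E. coli BL21(DE3) (IPTG 50 µM, overnight at 18 °C) and purified on glutathione-agarose. Substrate at 1 mM was preincubated 5 min at 30 °C in 50 mM Tris-HCl pH 8.0 with 1 mM DTT and 1 mM MnCl2. Reaction started with 15 ng/µl enzyme at 30 °C, sampled up to 5 h (some substrates 7 or 24 h), quenched in MeOH/1% AcOH, cleaned on cartridge, HPLC at 254 nm.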

[6] = molecular target: T1, IAA-amino acid hydrolase ILR1-like 4 (Arabidopsis thaliana); assay: Activity at GST-tagged IAR3 of Arabidopsis thaliana assessed as ABA release per mg of protein after 5 hrs by HPLC; in short: as §1
[7] = test system: Lactuca sativa; assay: Inhibition of seed germination in Lactuca sativa at 100 uM after 24 hrs; format: functional
[8] = test system: Arabidopsis thaliana; assay: Inhibition of seed germination in Arabidopsis thaliana at 10 uM after 24 hrs; format: functional
In short: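 Arabidopsis Col-0 seeds, 25 per test, sterilized in 70% EtOH for 30 min then EtOH for 1 min. Seeds were soaked in 250 µl test solution and chilled 3 days at 5 °C in the dark, then germinated on filter paper under continuous light for 24 h at 22 °C. Scored as % with emerged radicle; run twice. Single-concentration test at 10 µM.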

[9] = test system: Arabidopsis thaliana; assay: Inhibition of seed germination in Arabidopsis thaliana after 24 hrs; format: functional, organism-based
[10] = test system: Spinacia oleracea; assay: Inhibition of seed germination in Spinacia oleracea at 100 uM after 24 hrs; format: functional
In short: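 Spinach cv. Jiromaru seeds sterilized with EtOH for 5 min and rinsed in running tap water for 2 h. Placed on filter paper wetted with 2 ml test solution in a Petri dish, held 2 days at 5 °C, then germinated 24 h at 22 °C under continuous light. Single-concentration test at 100 µM.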

[11] = test system: Lactuca sativa; assay: Inhibition of seed germination in Lactuca sativa after 24 hrs; format: functional, organism-based
[12] = molecular target: T1, IAA-amino acid hydrolase ILR1-like 4 (Arabidopsis thaliana); assay: Activity at GST-tagged IAR3 of Arabidopsis thaliana assessed as ABA release per mg of protein after 7 hrs by HPLC; in short: as §1
[13] = Chemical stability of the compound at 25 degC after 7 days; format: physicochemical; settings: 168 h
In short: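 Compound at 100 µM in 2 ml aqueous solution, prepared as for the rice growth assay, held in a capped glass tube at 25 °C under continuous light for 7 days, then analysed by reverse-phase HPLC.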

Compound	inhibition at 100 µM [2] [%]	IC50 [4] [µM]	further results
[2H]C([2H])([2H])C1(C([2H])([2H])[2H])CC(=O)C=C(C)[C@]1(O)/C=C/C(C)=C\C(=O)N[C@@H](C)C(=O)O			Stability [1]: Unstable
CC1=CC(=O)CC(C)(C)[C@@]1(O)/C=C/C(C)=C\C(=O)N[C@@H](CCC(N)=O)C(=O)O	> 80	8.3	inhibition [3]: Active
C[C@H](NC(=O)Cc1c[nH]c2ccccc12)C(=O)O			Activity [5]: 2100 nmol/h/mg
CC1=CC(=O)CC(C)(C)[C@@]1(O)/C=C/C(C)=C\C(=O)NCC(=O)O	> 80	5.7	Activity [6]: 230 nmol/h/mg
CC1=CC(=O)CC(C)(C)[C@@]1(O)/C=C/C(C)=C\C(=O)N[C@@H](CC(=O)O)C(=O)O	> 80	6.4	
[2H]C([2H])([2H])C1(C([2H])([2H])[2H])CC(=O)C=C(C)[C@]1(O)/C=C/C(C)=C\C(=O)N[C@H](C)C(=O)O			Stability [1]: Stable
CC1=CC(=O)CC(C)(C)[C@@]1(O)/C=C/C(C)=C\C(=O)O [(+)-ABSCISIC ACID]	100	2.1	inhibition at 100 µM [7]: 100%; inhibition at 10 µM [8]: 100%; IC50 [9]: 0.2 µM; inhibition at 100 µM [10]: 100%; IC50 [11]: 5.7 µM
CC1=CC(=O)CC(C)(C)[C@@]1(O)/C=C/C(C)=C\C(=O)N[C@@H](CO)C(=O)O	> 80	13	
CC1=CC(=O)CC(C)(C)[C@@]1(O)/C=C/C(C)=C\C(=O)N[C@@H](CCC(=O)O)C(=O)O			inhibition [3]: Active
CSCC[C@H](NC(=O)/C=C(C)\C=C\[C@@]1(O)C(C)=CC(=O)CC1(C)C)C(=O)O	> 80	16	Activity [12]: 22 nmol/h/mg
CC1=CC(=O)CC(C)(C)[C@@]1(O)/C=C/C(C)=C\C(=O)N[C@@H](C)C(=O)O	> 80	7	inhibition [8]: Active; Activity [6]: 310 nmol/h/mg; Stability [13]: Stable
CC1=CC(=O)CC(C)(C)[C@@]1(O)/C=C/C(C)=C\C(=O)N[C@@H](CC(N)=O)C(=O)O	> 80	9.3	Activity [12]: 19 nmol/h/mg
